{"source": "ChEMBL document CHEMBL4304743", "about": "“Discovery of ( E)- N1-(3-Fluorophenyl)- N3-(3-(2-(pyridin-2-yl)vinyl)-1 H-indazol-6-yl)malonamide (CHMFL-KIT-033) as a Novel c-KIT T670I Mutant Selective Kinase Inhibitor for Gastrointestinal Stromal Tumors (GISTs)” (J Med Chem, 2019)", "key": {"[1]": {"test_system": "Mast/stem cell growth factor receptor Kit (Homo sapiens), P10721 [UNDEFINED MUTATION]", "sequence (P10721 whole entry, looked up, stated change not applied)": "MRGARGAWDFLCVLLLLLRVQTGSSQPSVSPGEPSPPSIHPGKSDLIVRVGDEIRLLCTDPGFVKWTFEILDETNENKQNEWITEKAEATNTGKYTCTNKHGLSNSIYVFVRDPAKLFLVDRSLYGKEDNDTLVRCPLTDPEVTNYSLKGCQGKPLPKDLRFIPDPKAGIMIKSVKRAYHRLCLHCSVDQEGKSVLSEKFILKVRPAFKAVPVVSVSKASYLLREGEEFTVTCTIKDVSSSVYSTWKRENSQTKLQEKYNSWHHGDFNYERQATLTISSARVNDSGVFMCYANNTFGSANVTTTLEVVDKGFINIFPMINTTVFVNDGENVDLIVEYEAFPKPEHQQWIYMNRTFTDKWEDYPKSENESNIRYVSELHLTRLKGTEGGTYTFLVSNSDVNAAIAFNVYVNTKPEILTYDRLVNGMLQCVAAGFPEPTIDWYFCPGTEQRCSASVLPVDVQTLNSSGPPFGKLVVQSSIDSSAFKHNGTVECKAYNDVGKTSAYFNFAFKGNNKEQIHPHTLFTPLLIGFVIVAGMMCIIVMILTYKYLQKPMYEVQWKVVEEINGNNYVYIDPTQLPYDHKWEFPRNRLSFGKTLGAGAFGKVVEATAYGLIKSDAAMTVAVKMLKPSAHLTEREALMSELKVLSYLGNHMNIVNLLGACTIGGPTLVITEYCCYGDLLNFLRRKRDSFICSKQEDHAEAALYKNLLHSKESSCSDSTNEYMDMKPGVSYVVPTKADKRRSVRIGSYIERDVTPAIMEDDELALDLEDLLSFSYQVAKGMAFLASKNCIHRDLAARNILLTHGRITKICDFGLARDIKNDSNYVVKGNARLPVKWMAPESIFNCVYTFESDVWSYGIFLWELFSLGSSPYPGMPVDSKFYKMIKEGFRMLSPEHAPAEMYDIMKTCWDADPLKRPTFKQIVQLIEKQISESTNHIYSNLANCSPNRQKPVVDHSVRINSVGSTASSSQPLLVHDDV", "experiment": "Inhibition of c-KIT 560 to 578 deletion/T670I double mutant in human GIST5R cells assessed as reduction in c-KIT autophosphorylation at Y823 residue at 0.1 uM to 3 uM after 1 hr by Western blot analysis", "format": "cell-based", "summary_of_the_method": "(§1)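 Serial compound dilutions applied for 1 h to GIST-T1, GIST-T1-T670I (CRISPR/Cas9 T670I knock-in, clone confirmed by Sanger sequencing) or GIST-5R cells in DMEM with 10% FBS. Cells then lysed and phospho-proteins detected by standard Western blotting.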"}, "[2]": {"target": "Mast/stem cell growth factor receptor Kit (Homo sapiens, UniProt P10721)", "sequence (P10721 whole entry, the tested form may be a part)": "as the sequence (P10721 whole entry, looked up, stated change not applied) above", "experiment": "Inhibition of TEL fused wild type c-KIT (unknown origin) transfected in mouse BaF3 cells assessed as reduction in phosphorylation at Y719 residue after 2 hrs by Western blot analysis", "format": "cell-based"}, "Mus musculus": {"test_system": "Mus musculus", "experiment": "Inhibition of AKT phosphorylation at […] residue in tumor of human GIST5R cells xenografted in nude mouse at 100 mg/kg, po administered as single dose and measured at 2 hrs", "format": "functional, organism-based", "summary_of_the_method": "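Female nu/nu mice bearing subcutaneous GIST-5R tumors (cells in Matrigel, right flank) given one oral dose of 100 mg/kg in 0.5% methylcellulose/0.4% Tween80. Tumors collected over a 2 h time course. p-c-KIT, p-ERK and p-AKT measured alongside plasma drug levels.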"}, "[3]": {"target": "Serine/threonine-protein kinase pim-3 (Homo sapiens, UniProt Q86V86)", "experiment": "Inhibition of wild-type human partial length PIM3 (G16 to A317 residues) expressed in bacterial expression system after 1 hr by Z-LYTE assay"}, "GISTT1": {"test_system": "GISTT1", "experiment": "Induction of apoptosis in human GISTT1 cells harboring c-KIT 560 to 578 deletion/T670I double mutant assessed as increase in cleaved caspase level after 24 hrs by Western blot analysis", "format": "functional, cell-based"}, "[4]": {"test_system": "Mast/stem cell growth factor receptor Kit (Homo sapiens), P10721 [UNDEFINED MUTATION]", "experiment": "Inhibition of c-KIT 560 to 578 deletion/T670I double mutant in human GIST5R cells assessed as reduction in c-KIT autophosphorylation at Y703 residue at 0.1 uM to 3 uM after 1 hr by Western blot analysis", "format": "cell-based", "summary_of_the_method": "as §1"}, "[5]": {"test_system": "Mast/stem cell growth factor receptor Kit (Homo sapiens), P10721 [D816V]", "sequence (P10721 whole entry D816V, the tested form may be a part)": "as the sequence (P10721 whole entry, looked up, stated change not applied) above, with D816V counted along it", "experiment": "Inhibition of TEL fused c-KIT D816V mutant (unknown origin) transfected in mouse BAF3 cells assessed as growth inhibition after 72 hrs by CCK8 assay", "format": "cell-based", "summary_of_the_method": "(§2)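 Tel-c-KIT-transformed BaF3 lines (IL-3 independent) kept in RPMI 1640 with 10% FBS, 2% L-glutamine and pen/strep. Cells at 1.5 to 5 × 10^4 cells/mL mixed with graded compound and incubated 72 h at 37 °C, 5% CO2. Viability by CCK-8 absorbance at 450 nm, normalized to DMSO. GI50 from dose–response fit.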"}, "[6]": {"experiment": "MRT (0 to infinity) in mouse at 1 mg/kg, iv measured after 2 to 720 mins by LC-tandem mass spectrometry analysis", "format": "ADME, organism-based", "details": "in vivo"}, "[7]": {"test_system": "Mast/stem cell growth factor receptor Kit (Homo sapiens), P10721 [D820E]", "sequence (P10721 whole entry D820E, the tested form may be a part)": "as the sequence (P10721 whole entry, looked up, stated change not applied) above, with D820E counted along it", "experiment": "Inhibition of TEL fused c-KIT D820E mutant (unknown origin) transfected in mouse BAF3 cells assessed as growth inhibition after 72 hrs by CCK8 assay", "format": "cell-based", "summary_of_the_method": "as §2"}, "[8]": {"test_system": "Mast/stem cell growth factor receptor Kit (Homo sapiens), P10721 [UNDEFINED MUTATION]", "experiment": "Inhibition of c-KIT 560 to 578 deletion mutant in human GISTT1 cells assessed as reduction in c-KIT autophosphorylation at Y719 residue at 0.1 uM to 3 uM after 1 hr by Western blot analysis", "format": "cell-based", "summary_of_the_method": "as §1"}, "[9]": {"test_system": "Mast/stem cell growth factor receptor Kit (Homo sapiens), P10721 [UNDEFINED MUTATION]", "experiment": "Inhibition of c-KIT 560 to 578 deletion mutant in human GISTT1 cells assessed as reduction in c-KIT autophosphorylation at Y703 residue at 0.1 uM to 3 uM after 1 hr by Western blot analysis", "format": "cell-based", "summary_of_the_method": "as §1"}, "[10]": {"experiment": "Antitumor activity against human GIST5R cells xenografted in nude mouse assessed as tumor weight at 25 mg/kg, po administered […] via gavage for 28 days (reference value: 0.59g)", "format": "functional", "summary_of_the_method": "(§3)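 Female nu/nu mice (5 weeks old) given subcutaneous right-flank GIST-5R cells in Matrigel. Dosing began at tumors of 200-400 mm3; randomized, 4 mice per group. Daily oral dosing (QD) at 25, 50 or 100 mg/kg in 0.5% methylcellulose/0.4% Tween80, or vehicle alone, for 28 days. Body weight and tumor volume, (W²×L)/2, measured daily; mean±SEM.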"}, "[11]": {"experiment": "Antitumor activity against human GIST5R cells xenografted in nude mouse assessed as tumor growth inhibition at 100 mg/kg, po administered […] via gavage for 28 days relative to control", "format": "functional", "details": "672 h, read-out: TGI", "summary_of_the_method": "as §3"}, "[12]": {"target": "Mast/stem cell growth factor receptor Kit (Homo sapiens, UniProt P10721, T670I)", "sequence (P10721 26-976 T670I limits assumed)": "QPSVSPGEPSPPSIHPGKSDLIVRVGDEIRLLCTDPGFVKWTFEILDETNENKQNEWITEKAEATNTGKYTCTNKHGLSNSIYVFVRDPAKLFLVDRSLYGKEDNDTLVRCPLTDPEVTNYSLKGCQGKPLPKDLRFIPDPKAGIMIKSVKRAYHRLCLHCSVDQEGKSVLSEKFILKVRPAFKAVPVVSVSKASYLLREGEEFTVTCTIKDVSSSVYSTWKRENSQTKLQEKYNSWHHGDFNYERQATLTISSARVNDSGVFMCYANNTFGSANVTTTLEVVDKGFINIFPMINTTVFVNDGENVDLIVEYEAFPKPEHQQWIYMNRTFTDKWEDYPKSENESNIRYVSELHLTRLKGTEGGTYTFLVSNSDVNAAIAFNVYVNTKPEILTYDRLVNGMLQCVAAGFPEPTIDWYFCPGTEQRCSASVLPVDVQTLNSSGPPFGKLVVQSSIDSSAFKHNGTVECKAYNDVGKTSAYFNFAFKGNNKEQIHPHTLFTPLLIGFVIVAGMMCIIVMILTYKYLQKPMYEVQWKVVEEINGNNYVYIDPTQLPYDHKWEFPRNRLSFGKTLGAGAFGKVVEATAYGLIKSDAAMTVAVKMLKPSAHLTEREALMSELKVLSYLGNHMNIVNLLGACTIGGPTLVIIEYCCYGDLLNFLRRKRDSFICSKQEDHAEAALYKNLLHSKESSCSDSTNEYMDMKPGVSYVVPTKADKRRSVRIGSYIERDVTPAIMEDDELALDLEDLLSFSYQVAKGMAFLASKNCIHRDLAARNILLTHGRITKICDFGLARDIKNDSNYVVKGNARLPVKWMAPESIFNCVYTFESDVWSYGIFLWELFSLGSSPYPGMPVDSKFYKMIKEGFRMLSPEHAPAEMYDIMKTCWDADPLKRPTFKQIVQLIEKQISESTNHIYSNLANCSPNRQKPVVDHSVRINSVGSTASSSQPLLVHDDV", "experiment": "Inhibition of TEL fused wild type c-KIT T670I mutant (unknown origin) transfected in mouse BaF3 cells assessed as reduction in phosphorylation at Y823 residue after 2 hrs by Western blot analysis", "format": "cell-based"}, "Homo sapiens": {"species": "Homo sapiens", "experiment": "Induction of cell cycle arrest in human GIST5R cells harboring 560 to 578 deletion/T670I double mutant after 24 hrs", "format": "functional, cell-based"}, "[13]": {"experiment": "Drug level in plasma of nude mouse xenograted with human GIST5R cells at 100 mg/kg, po administered as single dose and measured at 30 mins", "format": "ADME, organism-based", "details": "in vivo, 0.5 h", "summary_of_the_method": "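GIST-5R xenograft nu/nu mice given a single 100 mg/kg oral dose; plasma drug concentration followed over a time course alongside tumor p-c-KIT, p-ERK and p-AKT.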"}, "[14]": {"experiment": "Tmax in mouse at 1 mg/kg, iv measured after 2 to 720 mins by LC-tandem mass spectrometry analysis", "format": "ADME, organism-based", "details": "in vivo"}, "[15]": {"experiment": "AUC (0 to infinity) in mouse at 1 mg/kg, iv measured after 2 to 720 mins by LC-tandem mass spectrometry analysis", "format": "ADME, organism-based", "set-up": "dose 1 mg/kg, time infinity, route intravenous", "details": "in vivo", "summary_of_the_method": "(§4)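 Mice dosed 1 mg/kg i.v. or 10 mg/kg p.o.; plasma drug levels by LC-MS/MS, parameters by noncompartmental analysis; values not from triplicate testing.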"}, "[16]": {"experiment": "Cmax in Sprague-Dawley rat at 10 mg/kg, po measured after 5 to 720 mins by LC-tandem mass spectrometry analysis", "format": "ADME, organism-based", "set-up": "dose 10 mg/kg, route oral", "details": "in vivo", "summary_of_the_method": "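Male Sprague-Dawley rats (190-210 g), fasted 12 h, randomized into two groups: 1 mg/kg i.v. or 10 mg/kg p.o., both formulated in 10% DMSO/90% of 5% glucose water. Blood sampled at 2-720 min (i.v.) or 5-720 min (p.o.). Plasma protein-precipitated with methanol, caffeine internal standard, LC-MS/MS. Noncompartmental analysis; triplicate, ±SD.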"}, "[17]": {"target": "Serine/threonine-protein kinase PAK 2 (Homo sapiens, UniProt Q13177)", "sequence (Q13177 whole entry, the tested form may be a part)": "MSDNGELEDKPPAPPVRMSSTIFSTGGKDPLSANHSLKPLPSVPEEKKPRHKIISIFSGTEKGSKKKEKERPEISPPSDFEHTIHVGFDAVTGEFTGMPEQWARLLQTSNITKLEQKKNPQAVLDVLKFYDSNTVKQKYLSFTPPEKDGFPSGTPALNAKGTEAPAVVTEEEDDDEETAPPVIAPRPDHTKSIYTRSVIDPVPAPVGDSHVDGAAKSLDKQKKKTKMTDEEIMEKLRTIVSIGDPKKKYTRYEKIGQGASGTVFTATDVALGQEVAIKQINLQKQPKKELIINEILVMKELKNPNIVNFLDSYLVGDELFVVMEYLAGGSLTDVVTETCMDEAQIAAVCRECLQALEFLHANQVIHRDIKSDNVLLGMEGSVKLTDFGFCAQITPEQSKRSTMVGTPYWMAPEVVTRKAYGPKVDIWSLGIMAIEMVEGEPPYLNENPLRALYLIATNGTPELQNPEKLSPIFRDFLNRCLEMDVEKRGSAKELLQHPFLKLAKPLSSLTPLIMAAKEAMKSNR", "experiment": "Binding affinity to wild-type human partial length PAK2 (P151 to R525 residues) expressed in bacterial expression system assessed as enzyme remaining activity at 1 uM by Kinomescan assay relative to control", "summary_of_the_method": "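KINOMEscan competition binding panel of 468 kinases and mutants, compound at 1 μM; binding reported as percent of control.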"}, "[18]": {"experiment": "AUC (0 to infinity) in mouse at 10 mg/kg, po measured after 5 to 720 mins by LC-tandem mass spectrometry analysis", "format": "ADME, organism-based", "set-up": "dose 10 mg/kg, route oral, time infinity", "details": "in vivo", "summary_of_the_method": "as §4"}}, "note": "The source made the active and inactive calls. The calls are words filed in the database; no cut-off is given here."}
{"smiles": "O=C(CC(=O)Nc1ccc2c(/C=C/c3ccccn3)n[nH]c2c1)Nc1cccc(F)c1", "values": [{"measurement": "inhibition", "setting": "[1]", "result": "Active"}, {"measurement": "EC50", "setting": "[2]", "result": "> 1000", "unit": "nM"}, {"measurement": "inhibition", "setting": "Mus musculus", "result": "Active"}, {"measurement": "IC50", "setting": "[3]", "result": "> 10000", "unit": "nM"}, {"measurement": "Activity", "setting": "GISTT1", "result": "Dose-dependent effect"}, {"measurement": "inhibition", "setting": "[4]", "result": "Active"}, {"measurement": "GI50", "setting": "[5]", "result": 3460, "unit": "nM"}, {"measurement": "MRT inf", "setting": "[6]", "result": 24, "unit": "min"}, {"measurement": "GI50", "setting": "[7]", "result": 868, "unit": "nM"}, {"measurement": "inhibition", "setting": "[8]", "result": "Active"}, {"measurement": "inhibition", "setting": "[9]", "result": "Active"}, {"measurement": "Activity", "setting": "[10]", "result": 0.33, "unit": "g"}, {"measurement": "inhibition in vivo at 100 mg/kg", "setting": "[11]", "result": 83, "unit": "%"}, {"measurement": "EC50", "setting": "[12]", "result": 34, "unit": "nM"}, {"measurement": "Activity", "setting": "Homo sapiens", "result": "Dose-dependent effect"}, {"measurement": "Drug uptake", "setting": "[13]", "result": "Active"}, {"measurement": "Tmax", "setting": "[14]", "result": 1.8, "unit": "min"}, {"measurement": "AUC(0-inf)", "setting": "[15]", "result": 901, "unit": "ng·h/mL"}, {"measurement": "Cmax", "setting": "[16]", "result": 97.1, "unit": "ng/mL"}, {"measurement": "Activity", "setting": "[17]", "result": 0.1, "unit": "%"}, {"measurement": "AUC(0-inf)", "setting": "[18]", "result": 1480, "unit": "ng·h/mL"}]}
